Assay results: ChEMBL document CHEMBL1131948, “Design, synthesis, and evaluation of azapeptides as substrates and inhibitors for human rhinovirus 3C protease” (Bioorg Med Chem Lett, 1999)
The source made the active and inactive calls. The calls are words filed in the database; no cut-off is given here. Where a SMILES comes first, the peptide text is derived from it. The star is where a group is joined. Boc = CC(C)(C)OC(=O)*; X1 = c1ccc(O*)cc1

Key:
[1] = biological target: T1, Human rhinovirus A protease (Human rhinovirus sp.) (UniProt Q4U254); test: Inhibitory activity against human rhinovirus 3C protease (HRV-14 3Cpro); Inactive
T1 sequence (whole entry): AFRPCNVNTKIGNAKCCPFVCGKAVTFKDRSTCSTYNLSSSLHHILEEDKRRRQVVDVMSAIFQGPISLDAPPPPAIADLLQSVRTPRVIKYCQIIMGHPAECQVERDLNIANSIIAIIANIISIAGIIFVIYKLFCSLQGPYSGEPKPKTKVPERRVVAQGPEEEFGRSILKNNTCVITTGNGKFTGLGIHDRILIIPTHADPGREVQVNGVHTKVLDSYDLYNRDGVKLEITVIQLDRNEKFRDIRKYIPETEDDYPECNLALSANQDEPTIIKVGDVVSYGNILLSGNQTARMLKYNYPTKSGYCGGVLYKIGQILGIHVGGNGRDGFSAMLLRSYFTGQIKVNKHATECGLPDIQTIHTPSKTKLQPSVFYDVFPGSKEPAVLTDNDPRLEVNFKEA
Summary of the method: (§1)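 HRV-14 3C protease (0.75-3.3 µM) was preincubated with compound in 25 mM HEPES, 150 mM NaCl, 1 mM EDTA, pH 7.5, at 28-30 °C. Aliquots were taken periodically and diluted 13-fold into buffer containing 250 µM EALFQ-pNA, and absorbance was read at 405 nm. Activity is expressed relative to a no-inhibitor control, with the earliest point taken about 10-15 s after mixing.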

[2] = biological target: T1, Human rhinovirus A protease (Human rhinovirus sp.); test: Inhibitory activity against human rhinovirus 3C protease (HRV-14 3Cpro) at a concentration of 150 uM after 75 min of incubation; parameters: scale not given: the % may be the effect or the level left; summary of the method: as §1
[3] = biological target: T1, Human rhinovirus A protease (Human rhinovirus sp.); test: Inhibitory activity against human rhinovirus 3C protease (HRV-14 3Cpro) at a concentration of 100 uM after 110 min of incubation; parameters: scale not given: the % may be the effect or the level left; summary of the method: as §1
[4] = biological target: T1, Human rhinovirus A protease (Human rhinovirus sp.); test: Inhibitory activity against human rhinovirus 3C protease (HRV-14 3Cpro) at a concentration of 50 uM after 45 min of incubation; parameters: scale not given: the % may be the effect or the level left; summary of the method: as §1
[5] = biological target: T1, Human rhinovirus A protease (Human rhinovirus sp.); test: Inhibitory activity against human rhinovirus 3C protease (HRV-14 3Cpro) at a concentration of 150 uM after 60 min of incubation; parameters: scale not given: the % may be the effect or the level left; summary of the method: as §1
[6] = biological target: T1, Human rhinovirus A protease (Human rhinovirus sp.); test: Inhibitory activity against human rhinovirus 3C protease (HRV-14 3Cpro) at a concentration of 150 uM; parameters: scale not given: the % may be the effect or the level left; summary of the method: as §1
[7] = biological target: T1, Human rhinovirus A protease (Human rhinovirus sp.); test: Inhibitory activity against human rhinovirus 3C protease (HRV-14 3Cpro) at a concentration of 100 uM after 15 min of incubation; parameters: scale not given: the % may be the effect or the level left; summary of the method: as §1
[8] = biological target: T1, Human rhinovirus A protease (Human rhinovirus sp.); test: Inhibitory activity against human rhinovirus 3C protease (HRV-14 3Cpro) at a concentration of 150 uM after 90 min of incubation; parameters: scale not given: the % may be the effect or the level left; summary of the method: as §1
[9] = biological target: T1, Human rhinovirus A protease (Human rhinovirus sp.); test: Inhibitory activity against human rhinovirus 3C protease (HRV-14 3Cpro) at a concentration of 150 uM after 30 min of incubation; parameters: scale not given: the % may be the effect or the level left; summary of the method: as §1
[10] = biological target: T1, Human rhinovirus A protease (Human rhinovirus sp.); test: Inhibitory activity against human rhinovirus 3C protease (HRV-14 3Cpro) at a concentration of 150 uM after 15 min of incubation; parameters: scale not given: the % may be the effect or the level left; summary of the method: as §1
[11] = biological target: T1, Human rhinovirus A protease (Human rhinovirus sp.); test: Inhibitory activity against human rhinovirus 3C protease (HRV-14 3Cpro) at a concentration of 50 uM; parameters: scale not given: the % may be the effect or the level left; summary of the method: as §1
[12] = biological target: T1, Human rhinovirus A protease (Human rhinovirus sp.); test: Inhibitory activity against human rhinovirus 3C protease (HRV-14 3Cpro) at a concentration of 100 uM after 30 min of incubation; parameters: scale not given: the % may be the effect or the level left; summary of the method: as §1
[13] = biological target: T1, Human rhinovirus A protease (Human rhinovirus sp.); test: Inhibitory activity against human rhinovirus 3C protease (HRV-14 3Cpro) at a concentration of 100 uM; parameters: scale not given: the % may be the effect or the level left; summary of the method: as §1
[14] = biological target: T1, Human rhinovirus A protease (Human rhinovirus sp.); test: Inhibitory activity against human rhinovirus 3C protease (HRV-14 3Cpro) at a concentration of 50 uM after 30 min of incubation; parameters: scale not given: the % may be the effect or the level left; summary of the method: as §1
[15] = biological target: T1, Human rhinovirus A protease (Human rhinovirus sp.); test: Inhibitory activity against human rhinovirus 3C protease (HRV-14 3Cpro) at a concentration of 100 uM after 45 min of incubation; parameters: scale not given: the % may be the effect or the level left; summary of the method: as §1
[16] = biological target: T1, Human rhinovirus A protease (Human rhinovirus sp.); test: Inhibitory activity against human rhinovirus 3C protease (HRV-14 3Cpro) at a concentration of 50 uM after 15 min of incubation; parameters: scale not given: the % may be the effect or the level left; summary of the method: as §1
[17] = biological target: T1, Human rhinovirus A protease (Human rhinovirus sp.); test: Inhibitory activity against human rhinovirus 3C protease (HRV-14 3Cpro) at a concentration of 100 uM after 75 min of incubation; parameters: scale not given: the % may be the effect or the level left; summary of the method: as §1
[18] = biological target: T1, Human rhinovirus A protease (Human rhinovirus sp.); test: Inhibitory activity against human rhinovirus 3C protease (HRV-14 3Cpro) at a concentration of 150 uM after 110 min of incubation; parameters: scale not given: the % may be the effect or the level left; summary of the method: as §1
[19] = biological target: T1, Human rhinovirus A protease (Human rhinovirus sp.); test: Inhibitory activity against human rhinovirus 3C protease (HRV-14 3Cpro) at a concentration of 100 uM after 60 min of incubation; parameters: scale not given: the % may be the effect or the level left; summary of the method: as §1
[20] = biological target: T1, Human rhinovirus A protease (Human rhinovirus sp.); test: Inhibitory activity against human rhinovirus 3C protease at a concentration of 150 uM (HRV-14 3Cpro); summary of the method: as §1

With CC(C)C[C@H](NC(=O)[C@@H](NC(=O)OC(C)(C)C)C(C)C)C(=O)N[C@@H](Cc1ccccc1)C(=O)NN(CCC(N)=O)C(=O)OCc1ccccc1 the Activity [1] was “inactive”.

With CC(C)C[C@H](NC(=O)[C@@H](NC(=O)OC(C)(C)C)C(C)C)C(=O)N[C@@H](Cc1ccccc1)C(=O)NN(CCC(N)=O)C(=O)OCC(Cl)(Cl)Cl the Activity [1] was “inactive”.

Molecule CC(C)C[C@H](NC(=O)[C@@H](NC(=O)OC(C)(C)C)C(C)C)C(=O)N[C@@H](Cc1ccccc1)C(=O)NN(CCC(N)=O)C(=O)Oc1ccccc1 has an Activity [2] of 45%, an Activity [3] of 95% and an Activity [4] of 85%. For the same molecule, the Activity [5] was 20%, the Activity [6] was 5% and the Activity [7] was 18%. For the same molecule, the Activity [8] was 70%, the Activity [9] was 13% and the Activity [10] was 10%. For the same molecule, the Activity [11] was 23%, the Activity [12] was 28% and the Activity [13] was 18%. For the same molecule, the Activity [14] was 75%, the Activity [15] was 62% and the Activity [16] was 40%. The Activity [17] was 95%, the Activity [18] was 85% and the Activity [19] was 90%.

CC(C)C[C@H](NC(=O)[C@@H](NC(=O)OC(C)(C)C)C(C)C)C(=O)N[C@@H](Cc1ccccc1)C(=O)NCC(=O)Oc1ccccc1 (Boc-VLFG-X1) gave a k [20] of 0.009 min⁻¹.

For CC(C)(C)OC(=O)N[C@@H](Cc1ccccc1)C(=O)NN(CCC(N)=O)C(=O)Oc1ccccc1, the Activity [1] was “inactive”.
